SMILES strings stand for the structures. Active and inactive are the calls of the source. No cut-off for these calls is given here.

The target of one data set is Histamine H3 receptor (Homo sapiens, UniProt Q9Y5N1). Nature of the data set: Displacement of [3H]N-alpha-methylhistamine from full length recombinant human H3R expressed in HEK293 cell membranes after 90 mins by beta scintillation counting method. The procedure, abridged:
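Frozen crude membranes from HEK-293 cells stably expressing full-length human H3R were incubated 90 min at RT with shaking, with [3H]Nα-methylhistamine (2 nM; KD 3.08 nM) and 5–11 concentrations of test compound between 0.01 nM and 10 μM. Nonspecific binding was defined with pitolisant 10 μM. Samples were filtered on PEI-treated GF/B filters and washed with ice-cold water. Ki was derived from IC50 by Cheng-Prusoff; ≥3 experiments, each in at least duplicate.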
In general terms: Loss of bound radioactivity is the signal in a displacement assay; it reports binding, not function.

For data set [1], the system named is HepG2. Nature of the data set: Cytotoxicity against human HepG2 cells assessed as decrease in cell viability at 1 uM by MTS assay relative to control. Format: cell-based. Conditions: hepg2, 1 µM. The procedure, abridged:
(§1)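 HepG2 hepatoma cells; viability read by MTS at 490 nm against untreated negative control. Doxorubicin and CCCP served as reference toxins. One-way ANOVA with Bonferroni.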

For data set [2], the system named is HepG2. Description: Cytotoxicity against human HepG2 cells assessed as decrease in cell viability at 10 uM by MTS assay relative to control. To be noted: hepg2, 10 µM. Type of data set: cell-based. In a few lines:
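HepG2 human hepatoma cells (ATCC HB-8065) were exposed to the test compound at concentrations that included 10 and 100 μM. Viability was read by the MTS assay at 490 nm absorbance and expressed relative to an untreated negative control. Doxorubicin and CCCP served as reference toxins. Significance was tested by one-way ANOVA with Bonferroni's comparison test.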
Background: Formazan colour is commonly taken as a measure of viable cells.

Data set [3] is described as follows: Toxicity in CD-1 mouse assessed as effect on spontaneous activity by measuring decrease in locomotor activity at 5 mg/kg, ip measured at 30 mins post dose for 20 mins. To be noted: in vivo. Type of data set: organism-based. The procedure, abridged: (§2)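 Male CD-1 mice (20–22 g) were placed in the activity cage immediately after i.p. dosing. Distance travelled was recorded from 30 min post-dose over 20 min. Groups had 6–8 animals.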

The subject of data set [4] is Rattus norvegicus. Description: Protection against development of overweight in Wistar rat fed with palatable feed assessed as decrease in weight gain at 3 mg/kg, ip once daily for 14 days. Format: functional, organism-based. In a few lines:
(§3)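 Male Wistar rats (initial 160–180 g), housed in pairs, given palatable diet (peanuts, condensed milk, milk chocolate with hazelnuts, Greek cheese) and dosed i.p. once daily in the morning for 14 days in 1% Tween 80; controls were vehicle on palatable or standard diet. Food intake was recorded three times per week and body weight daily before dosing. Results are mean ± SEM, n = 6; two-way ANOVA with Bonferroni.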

The nature of data set [5]: Toxicity in CD-1 mouse assessed as effect on spontaneous activity by measuring decrease in locomotor activity at 3 mg/kg, ip measured at 30 mins post dose for 20 mins. Type of data set: organism-based. Conditions: in vivo. The procedure, abridged:
as §2

The subject of data set [6] is Rattus norvegicus. Description: Protection against hyperglycemia in Wistar rat fed with palatable feed assessed as decrease in plasma glucose level at 3 mg/kg, ip once daily for 14 days by spectrophotometric method. Type of data set: functional, organism-based. The procedure, abridged: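 On day 15, plasma was taken from the left carotid artery 20 min after i.p. heparin (1000 j/rat) and thiopental (70 mg/kg b.w.), and peritoneal fat was weighed. Glucose was measured by an enzymatic colorimetric test read at 500 nm. Rats had been on palatable diet with daily i.p. dosing in 1% Tween 80 for 14 days.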

Data set [7] is described as follows: Toxicity in Wistar rat fed with palatable diet assessed as effect on spontaneous activity by measuring induction of sedation at 3 mg/kg, ip for 13 days measured on day 1 and 13 at 24 hrs post dose. Type of data set: organism-based. Conditions: in vivo. The procedure, abridged: (§4)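 Wistar rats on palatable diet, housed in pairs in home cages, received daily i.p. dosing. Spontaneous activity was recorded by an RFID system for 24 h after dosing on days 1 and 13. Results are mean ± SEM, n = 6; multiple t-test.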

Data set [8] concerns Rattus norvegicus. Description: Protection against development of overweight in Wistar rat fed with palatable feed assessed as weight gain at 3 mg/kg, ip once daily for 14 days measured on day 9 during compound dosing relative to control. Format: functional. In a few lines:
as §3

Data set [9] concerns Rattus norvegicus. Nature of the data set: Anorectic activity in Wistar rat fed with palatable diet assessed as reduction in amount of calories consumed at 3 mg/kg, ip once daily for 14 days. Format: functional, organism-based. The procedure, abridged: as §3
Data set [10] relates to Rattus norvegicus. Nature of the data set: Protection against development of overweight in Wistar rat fed with palatable feed assessed as weight gain at 3 mg/kg, ip once daily for 14 days measured on day 14 during compound dosing relative to control. Format: functional. In a few lines: as §3
In data set [11] the test system is Rattus norvegicus. Description: Protection against development of overweight in Wistar rat fed with palatable feed assessed as decrease in peritoneal fat at 3 mg/kg, ip once daily for 14 days measured on day 15. Format: functional, organism-based.
Data set [12] can be described thus: Toxicity in Wistar rat fed with palatable diet assessed as effect on spontaneous activity by measuring induction of hyperlocomotion at 3 mg/kg, ip for 13 days measured on day 1 and 13 at 24 hrs post dose. Type of data set: organism-based. To be noted: in vivo. In a few lines:
as §4

Data set [13] deals with Rattus norvegicus. Description: Protection against development of overweight in Wistar rat fed with palatable feed assessed as decrease in weight gain at 1 mg/kg, ip once daily for 14 days measured daily during compound dosing. Format: functional, organism-based. The procedure, abridged: as §3
The test system of data set [14] is Rattus norvegicus. Nature of the data set: Protection against development of overweight in Wistar rat fed with preferantial feed assessed as decrease in weight gain at 3 mg/kg, ip once daily for 14 days measured daily during compound dosing. Format: functional, organism-based. The procedure, abridged: as §3
Data set [15] has as its system HepG2. Nature of the data set: Cytotoxicity against human HepG2 cells assessed as decrease in cell viability at 10 to 100 uM by MTS assay relative to control. Type of data set: cell-based. To be noted: hepg2, 100 µM. The procedure, abridged: as §1
In data set [16] the test system is HepG2. Nature of the data set: Induction of phospholipidosis in human HepG2 cells assessed as increase in number of cellular lysosomes at 50 uM after 72 hrs by LYSO-ID Red and Hoechst 33342 staining based fluorescence microscopic method. Format: cell-based. Conditions: hepg2, 72 h.
Data set [17] is described as follows: Metabolic stability in human liver microsomes assessed as parent compound remaining after 120 mins by UPLC analysis. Conditions: read-out: Stability. Type of data set: ADME, Microsome. Background: Liver microsomes are vesicles of endoplasmic reticulum, rich in cytochrome P450 enzymes.

Chain of Histamine H3 receptor (Q9Y5N1 whole entry): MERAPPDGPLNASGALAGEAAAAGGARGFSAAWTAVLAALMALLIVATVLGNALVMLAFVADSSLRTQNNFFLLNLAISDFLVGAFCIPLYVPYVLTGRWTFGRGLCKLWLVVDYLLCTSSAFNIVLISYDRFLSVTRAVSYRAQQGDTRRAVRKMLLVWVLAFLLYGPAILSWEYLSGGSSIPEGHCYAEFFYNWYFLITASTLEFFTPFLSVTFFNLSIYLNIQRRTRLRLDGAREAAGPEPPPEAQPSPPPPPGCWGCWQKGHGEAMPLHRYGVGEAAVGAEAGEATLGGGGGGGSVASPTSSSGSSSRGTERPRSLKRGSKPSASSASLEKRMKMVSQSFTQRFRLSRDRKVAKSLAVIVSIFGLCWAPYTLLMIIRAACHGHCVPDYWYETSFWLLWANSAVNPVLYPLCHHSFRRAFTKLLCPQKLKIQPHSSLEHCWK

As usually defined, the Ki is a dissociation constant, usually derived from enzyme kinetics or from competition with a known ligand. On to `CC(=O)c1ccc(OCCCCN2CCN(c3cccnc3)CC2)cc1`, for which the inhibition constant Ki on Histamine H3 receptor came out at 908 nM.
As for `CCC(=O)c1ccc(OCCCCN2CCN(c3cnccn3)CC2)cc1`, the Ki on Histamine H3 receptor stood at 4040 nM.
On the same count and under the same terms, the result for `CC(=O)c1ccc(OCCCCN2CCN(C(=O)C3CCCO3)CC2)cc1` (centres undefined) reads greater than 10000 nM; that for `CCC(=O)c1ccc(OCCCN2CCN(c3cccnc3)CC2)cc1`, 192 nM.
With `CCC(=O)c1ccc(OCCCCN2CCN(c3ccncc3)CC2)cc1`, at Histamine H3 receptor, the Ki worked out at 15.4 nM.
Same read-out and setting: the same measure for `CCC(=O)c1ccc(OCCCN2CCN(c3cnccn3)CC2)cc1`: 3390 nM.
Same read-out and setting: the same measure for `CC(=O)c1ccc(OCCCN2CCN(c3cnccn3)CC2)cc1`: 2320 nM.
On the same count and under the same terms, the same measure for `CC(=O)c1ccc(OCCCN2CCN(C(=O)C3CCCO3)CC2)cc1` (centres undefined): 4890 nM.
Consider `CCC(=O)c1ccc(OCCCCN2CCN(c3cccnc3)CC2)cc1`, for which, on Histamine H3 receptor, the inhibition constant Ki came to 1390 nM.
With `CC(=O)c1ccc(OCCCN2CCN(c3cccnc3)CC2)cc1`, the inhibitory constant (Ki) on Histamine H3 receptor stood at 499 nM.
Regarding `CC(=O)c1ccc(OCCCCN2CCN(c3ccccn3)CC2)cc1`, the Ki at Histamine H3 receptor is 3700 nM.
On the same count and under the same terms, the result for `CCC(=O)c1ccc(OCCCN2CCN(C(=O)C3CCCO3)CC2)cc1` (centres undefined) reads 1390 nM; that for `CCC(=O)c1ccc(OCCCN2CCN(c3ncccn3)CC2)cc1`, 1720 nM.
With `COc1cccc2c1C(=O)c1c(O)c3c(c(O)c1C2=O)C[C@@](O)(C(=O)CO)C[C@@H]3O[C@H]1C[C@H](N)[C@H](O)[C@H](C)O1` [DOXORUBICIN], in the data set on HepG2 [1], the Activity is greater than 50%.
`CCC(=O)c1ccc(OCCCCN2CCN(c3ccccn3)CC2)cc1`: the Ki at Histamine H3 receptor was determined as 1440 nM.
As to `CCC(=O)c1ccc(OCCCCN2CCN(c3ncccn3)CC2)cc1`, the inhibition constant (Ki) at Histamine H3 receptor was 3630 nM.
Consider `CCC(=O)c1ccc(OCCCN2CCN(c3ccccn3)CC2)cc1`, for which, on Histamine H3 receptor, the Ki was determined as 377 nM.
On the same count and under the same terms, the result for `CC(=O)c1ccc(OCCCCN2CCN(c3cnccn3)CC2)cc1` reads 1230 nM.
Consider `N#CC(C#N)=NNc1cccc(Cl)c1` [CARBONYL CYANIDE M-CHLOROPHENYLHYDRAZONE], for which the Activity with HepG2 [2] was greater than 50%.
For the compound `CCC(=O)c1ccc(OCCCN2CCN(c3ccncc3)CC2)cc1`, the Activity result in data set [3] was “Toxic”; in data set [5], “Non-Toxic”. Further, the inhibitory constant (Ki) at Histamine H3 receptor worked out at 5.2 nM. Moreover, the result in the data set with Rattus norvegicus [4] was inactive.
For the compound `CC(=O)c1ccc(OCCCN2CCN(c3ccncc3)CC2)cc1`, the outcome in the data set with Rattus norvegicus [6], with Rattus norvegicus [9], with Rattus norvegicus [11] and in the data set with Rattus norvegicus [14] was Active. Besides, the Activity result is given as “Non-Toxic” in data set [7]; 8.64% in the data set on Rattus norvegicus [8]; 7.89% in the data set on Rattus norvegicus [10]; “Non-Toxic” in data set [12]; “Toxic” in data set [3]; 10% in the data set with HepG2 [15]. The Activity entry (in the data set on HepG2 [16]; in [5]) was “Non-Toxic” throughout. Moreover, the inhibition constant (Ki) at Histamine H3 receptor is 10.2 nM. For the same compound, in the data set on Rattus norvegicus [13], the result was inactive. The remaining at 2 h in [17] stood at 91.3%.
For the compound `CC(=O)c1ccc(OCCCCN2CCN(c3ncccn3)CC2)cc1`, at Histamine H3 receptor, the inhibition constant (Ki) is 1630 nM.
For `CC(=O)c1ccc(OCCCN2CCN(c3ccccn3)CC2)cc1`, the Ki at Histamine H3 receptor amounted to 315 nM.
Consider `CC(=O)c1ccc(OCCCCN2CCN(c3ccncc3)CC2)cc1`, for which, at Histamine H3 receptor, the inhibition constant Ki worked out at 115 nM.
In the case of `CC(=O)c1ccc(OCCCN2CCN(c3ncccn3)CC2)cc1`, the Ki at Histamine H3 receptor was 2450 nM.
Turning to `CCC(=O)c1ccc(OCCCCN2CCN(C(=O)C3CCCO3)CC2)cc1` (centres undefined), the Ki at Histamine H3 receptor is greater than 10000 nM.
Regarding `CC(=O)N1CCN(c2ccc(OCC3COC(Cn4ccnc4)(c4ccc(Cl)cc4Cl)O3)cc2)CC1` (centres undefined) [KETOCONAZOLE], in the data set with HepG2 [16], the Activity result is on record as “Toxic”.

The record behind these values is ChEMBL document CHEMBL4382227, “Optimization and preclinical evaluation of novel histamine H3receptor ligands: Acetyl and propionyl phenoxyalkyl piperazine derivatives” (Bioorg Med Chem, 2018).
